An excerpt weighted towards active compounds, which were near 2.8% of everything screened.
EP2 mod: modulates human prostaglandin E2 receptor EP2 signaling; P43116; EP2-expressing cells, cAMP HTRF FRET, PGE2 co-stimulation; induction, % at 25 µM; hit rate 0.83% among 260,000; AID 940;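 active = compounds whose cAMP rise, as percent of the full-agonist control response, exceeds 60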;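 also: rat C6 glioma line stably carrying human EP2 under a CMV promoter; the protocol text gives 20 µM as final concentration; 100% = response of wells given 1 µM PGE2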
Target sequence (P43116 whole entry, looked up): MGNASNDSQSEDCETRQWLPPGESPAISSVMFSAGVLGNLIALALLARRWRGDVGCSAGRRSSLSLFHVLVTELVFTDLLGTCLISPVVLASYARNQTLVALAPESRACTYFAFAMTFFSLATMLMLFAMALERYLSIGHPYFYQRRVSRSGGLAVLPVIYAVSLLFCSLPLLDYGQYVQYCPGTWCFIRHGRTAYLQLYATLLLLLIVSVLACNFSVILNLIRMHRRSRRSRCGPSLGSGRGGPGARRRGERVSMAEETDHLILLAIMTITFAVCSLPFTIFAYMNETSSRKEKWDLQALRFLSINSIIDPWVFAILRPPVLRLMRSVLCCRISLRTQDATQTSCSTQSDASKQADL
NPY-Y1 PAM-ag: potentiates or activates human NPY-Y1 receptor; hit rate 0.37% among 220,000; activation, % at 3.6 µM; P25929; NPY-Y1 expressing cells, potentiator/agonist activation; in the data active = activation above about 33%, passing the limit was not always enough;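 also: cells stimulated with NPY at EC10 then isoproterenol at EC100; 0% = low agonist plus stimulus and 100% = saturating agonist plus stimulus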
PGE2 EP2 inh: blocks the human prostaglandin E2 receptor EP2; P43116; C6 glioma cells expressing human EP2, cAMP TR-FRET; cells stimulated with saturating PGE2; inhibition, % at 25 µM; hit rate 0.52% among 260,000; AID 1422;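 active = percent inhibition above 40 after rounding to a whole number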;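 also: rat C6 glioma host cells with rolipram phosphodiesterase inhibitor present; the protocol text gives 20 µM as final concentration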
NPY-Y2 antag: blocks the human neuropeptide Y Y2 receptor. P49146. AID 793. NPY-Y2 expressing cells, antagonist mode. inhibition, % at 2.7 µM. hit rate 0.99% among 140,000; in the data active = inhibition above about 17%;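 also: 0% = vehicle with agonist challenge and 100% = reference antagonist with challenge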
NPY Y1 blocker: blocks the human neuropeptide Y Y1 receptor; P25929; HEK293-CNG Y1 cells, membrane potential fluorescence; NPY at EC95, then isoproterenol; inhibition, % at 3.6 µM; hit rate 1% among 200,000; AID 1040;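 active = inhibition above the campaign mean inhibition of all tested compounds plus 3 SD, cut at about 20% in these data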;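 also: 0% = DMSO wells given NPY plus isoproterenol and 100% = isoproterenol alone without NPY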
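material = HEK293 cells with Y1 receptor plus CNG channel | also added = NPY 25 nM then isoproterenol 1 µM plus Ro 20-1724 25 µM | schedule = dye 3 h, compound 60 min room temperature, stimulation 45 min | measured by = membrane potential fluorescence | benchmarks = high control isoproterenol alone, low control NPY with isoproterenol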
NPY-Y2 PAM-ag: potentiators or agonists of human neuropeptide Y receptor Y2 | cells expressing NPY-Y2, potentiator/agonist read-out | activation, % at 3.6 µM | hit rate 0.45% among 220,000; in the data active = activation above about 27%;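 also: cells stimulated with NPY near EC25 plus isoproterenol at EC100; 0% = vehicle plus submaximal agonist and 100% = vehicle plus saturating agonist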
Numbers without * were called inactive.

Cc1ccc(N(C(=O)c2nsc(Cl)c2Cl)C(C(=O)NC2CCCC2)c2ccc(O)cc2)cc1C (stereo not drawn) was read as EP2 mod 48, NPY-Y1 PAM-ag -14, PGE2 EP2 inh 10, NPY-Y2 antag 4, NPY Y1 blocker 0 and NPY-Y2 PAM-ag -7.
For Cc1occc1-c1nnc(SCC(=O)N2CCCCC2)n1CCc1ccccc1 the results were EP2 mod -22 and PGE2 EP2 inh 18.
For CC(C)(C)n1nnnc1C(c1ccc(C(F)(F)F)cc1)N(Cc1ccc(F)cc1)Cc1ccco1 (stereo not drawn) the results were EP2 mod 11, NPY-Y1 PAM-ag -8, PGE2 EP2 inh 3, NPY-Y2 antag 26*, NPY Y1 blocker 32* and NPY-Y2 PAM-ag -31.
`CC1CC(C)CN(c2ncc3c(n2)CC(c2ccccc2)CC3=O)C1` (stereo not drawn) gave EP2 mod 26, NPY-Y1 PAM-ag -14, PGE2 EP2 inh 1, NPY-Y2 antag 24*, NPY Y1 blocker 31* and NPY-Y2 PAM-ag -11.
`CCOC(=O)c1sc(NC(=O)CC)nc1C` gave EP2 mod 22, NPY-Y1 PAM-ag -12, PGE2 EP2 inh 8, NPY Y1 blocker -1 and NPY-Y2 PAM-ag 3.
Cc1ccc(Cn2ncc3c(N4CCN(c5ccccc5C)CC4)ncnc32)cc1 was read as EP2 mod 3, NPY-Y1 PAM-ag -20, PGE2 EP2 inh 16, NPY-Y2 antag 12, NPY Y1 blocker 27* and NPY-Y2 PAM-ag -14.
O=C(CN1CCC(c2ccccc2F)CC1)Nc1ccc2c(c1)OCO2 was read as EP2 mod -96 and PGE2 EP2 inh 9.
`CCCCN(CCCC)C(=O)c1sc2nc(N3CCOCC3)c3c(c2c1N)CCCC3` gave EP2 mod 87*, NPY-Y1 PAM-ag -13, PGE2 EP2 inh 10 and NPY-Y2 PAM-ag 12.
`COc1cccc(N2CC(C(=O)OCC(=O)c3ccc(Cl)cc3Cl)CC2=O)c1` (stereo not drawn) gave EP2 mod 5 and PGE2 EP2 inh 12.
`Cc1cc(C)c2c(c1)-c1cc(C)nn1C(c1ccc3c(c1)OCO3)N2` (stereo not drawn) gave EP2 mod 64*, NPY-Y1 PAM-ag 10, PGE2 EP2 inh 6, NPY-Y2 antag 1, NPY Y1 blocker 1 and NPY-Y2 PAM-ag 7.
COC(=O)Cc1c[nH]c2cccc(OCC(O)CN(Cc3ccc([N+](=O)[O-])cc3)C(C)(C)C)c12 (stereo not drawn) was read as EP2 mod -15, NPY-Y1 PAM-ag 107*, PGE2 EP2 inh 17, NPY-Y2 antag 4, NPY Y1 blocker -15 and NPY-Y2 PAM-ag 103*.
`COc1cccc(-c2nnc3n2N=C(c2cc(OC)ccc2OC)CS3)c1` gave EP2 mod 38, NPY-Y1 PAM-ag -1, PGE2 EP2 inh 8, NPY-Y2 antag 9, NPY Y1 blocker 9 and NPY-Y2 PAM-ag -17.
Screening Cc1ccc(C(=O)Oc2oc(-c3ccccc3)nc2C=Nc2ccc(N(C)C)cc2)cc1 returned EP2 mod 47, NPY-Y1 PAM-ag 18, PGE2 EP2 inh 42*, NPY-Y2 antag 2, NPY Y1 blocker 0 and NPY-Y2 PAM-ag 4.
COc1ccc(Cc2nnc(SCC(=O)Nc3ccc(S(=O)(=O)N(C)C)cc3)o2)cc1 was read as EP2 mod -59 and PGE2 EP2 inh 6.
For O=C(C1CC1)N1CCCc2cc(C(O)CN3CCN(c4ccccc4F)CC3)ccc21 (stereo not drawn) the results were EP2 mod -50 and PGE2 EP2 inh 3.
Cc1ccc(OCC(=O)O/N=C(\N)Cc2ccc(Cl)cc2)cc1 was read as EP2 mod 14, NPY-Y1 PAM-ag -56, PGE2 EP2 inh 11, NPY-Y2 antag 21*, NPY Y1 blocker 22* and NPY-Y2 PAM-ag -21.
Screening Cc1ccc(N(C(=O)Cc2cccs2)C(C(=O)NC2CCCC2)c2cccs2)cc1 (stereo not drawn) returned EP2 mod 80* and PGE2 EP2 inh 11.
`CC(C)c1ccc(NC(=O)C2CCCCC2C(=O)O)cc1` (stereo not drawn) gave EP2 mod -2, NPY-Y1 PAM-ag -6, NPY-Y2 antag 2, NPY Y1 blocker 2 and NPY-Y2 PAM-ag 7.
C=CCNC(=O)C1CCN(S(=O)(=O)c2c(C)cc(C)cc2C)CC1 was read as EP2 mod -73 and PGE2 EP2 inh 16.
Screening Cc1cc(C(C)(C)C)oc1C(=O)N(CC(=O)NC1CCCC1)Cc1ccccc1 returned EP2 mod 20, NPY-Y1 PAM-ag -13, PGE2 EP2 inh 7, NPY-Y2 antag 8, NPY Y1 blocker 12 and NPY-Y2 PAM-ag -6.
`C=CCNC(=O)c1c(NC(=O)c2ccc(OC)c(OC)c2)sc2c1CCCC2` gave EP2 mod 66* and PGE2 EP2 inh 7.
C=CCNC(=O)[C@H]1C=CCN1C(=O)Nc1ccccc1Cl was read as EP2 mod -19 and PGE2 EP2 inh 7.
Screening COc1ccc(NC(=O)c2ccco2)cc1NC(=O)c1cc(Cl)cc(Cl)c1OC returned EP2 mod 5 and PGE2 EP2 inh 10.
`N=c1c2c(-c3ccccc3)c(-c3ccccc3)n(Cc3ccco3)c2ncn1CCN1CCOCC1` gave EP2 mod -13, NPY-Y1 PAM-ag -11, PGE2 EP2 inh 3, NPY-Y2 antag 43*, NPY Y1 blocker 42* and NPY-Y2 PAM-ag 16.
For COc1cc2c(cc1OC)CN(c1nc(CN3CCOCC3)nc3sc4c(c13)CCCC4)CC2 the results were EP2 mod 6, NPY-Y1 PAM-ag -52, PGE2 EP2 inh 8, NPY-Y2 antag 4, NPY Y1 blocker 2 and NPY-Y2 PAM-ag -14.
CCOc1cccc(/C(O)=C2/C(=O)C(=O)N(CCCOC)C2c2ccncc2)c1 (stereo not drawn) was read as EP2 mod 14 and PGE2 EP2 inh 5.
For Cc1ccnc(NC(=O)COc2ccc3oc4c(c3c2)CCCC4)c1 the results were EP2 mod -25, NPY-Y1 PAM-ag -31, PGE2 EP2 inh 11, NPY-Y2 antag 11, NPY Y1 blocker 21* and NPY-Y2 PAM-ag -7.
For CNC(=S)N(Cc1ccccc1OC)Cc1cc2ccc(OC)cc2[nH]c1=O the results were EP2 mod -31 and PGE2 EP2 inh 13.
Screening Cc1ccc2cc(CN(Cc3ccco3)C(=O)NC3CCCCC3)c(=O)[nH]c2c1C returned EP2 mod 61*, NPY-Y1 PAM-ag -19, PGE2 EP2 inh 6, NPY-Y2 antag 4, NPY Y1 blocker 8 and NPY-Y2 PAM-ag 1.
For O=C1OC(Nc2cccc3ccccc23)c2ccccc21 (stereo not drawn) the results were EP2 mod -6 and PGE2 EP2 inh 9.
Screening CCOC(=O)CSc1nc2ccc(NC(C)=O)cc2s1 returned EP2 mod -5, NPY-Y1 PAM-ag 72*, PGE2 EP2 inh 10, NPY-Y2 antag -1, NPY Y1 blocker -9 and NPY-Y2 PAM-ag 58*.
Cc1[nH]c2ccccc2c1-c1cc(-c2cc(-c3c(C)[nH]c4ccccc34)nc(N)n2)nc(N)n1 was read as EP2 mod 1 and PGE2 EP2 inh 42*.
`COC(=O)[C@H]1CN(C(=O)c2cn(C)nc2C)C[C@@H]1c1ccc(F)cc1` gave EP2 mod -16.
For COc1ccc(-c2noc(COc3ccc4c(c3)OCO4)n2)cc1 the results were EP2 mod -17, NPY-Y1 PAM-ag -8, PGE2 EP2 inh 99*, NPY-Y2 antag 16, NPY Y1 blocker 11 and NPY-Y2 PAM-ag 0.
